Active and inactive are the calls of the source. The calls are words filed in the database; no cut-off is given here.
Experiments:
Calf thymus DNA [1] = experiment: Binding affinity to calf thymus DNA assessed as decrease in DNA sedimentation coefficient at 20 x 10^-6 M relative to untreated control; type: nucleic-acid assay; settings: Bos taurus
[2] = biological target: T1, Bacterial DNA-directed RNA polymerase (Bacteria) (UniProt P0A8V2+P0A7Z4+P0A8T7+P0A800); experiment: Stimulation of Escherichia coli DNA-primed RNA polymerase activity using [8-14C]ATP at 100 ug/ml by scintillation counting; type: protein-complex assay
Method in brief: (§1)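 Commercial E. coli RNA polymerase was used, with calf thymus DNA template (3.65 µg) in 0.125 ml containing Tris-HCl pH 8.0, MgCl2, β-mercaptoethanol, CTP/UTP/GTP (0.019 µmol each) and [8-14C]ATP (0.019 µmol). Compound in DMSO was added before the enzyme; controls received DMSO. Mixtures were incubated 10 min at 37°. Acid-insoluble label was collected by filter-disk assay and counted by liquid scintillation.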

L1210 [3] = experiment: Cytotoxicity against mouse L1210 cells assessed as growth inhibition at 100 ug/ml after 24 hrs; type: functional
Method in brief: (§2)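 L1210 leukemia cells seeded at 10^5 cells/ml and grown in static culture in RPMI 1630 medium with fetal calf serum. Drug tested at 0.01–100 µg/ml, with 24 h and 48 h exposures. Read-out is percent inhibition of growth. Assays were run in triplicate, and values are the mean of two separate experiments.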

L1210 [4] = experiment: Cytotoxicity against mouse L1210 cells assessed as growth inhibition at 10 ug/ml after 24 hrs; type: functional; method in brief: as §2
L1210 [5] = experiment: Cytotoxicity against mouse L1210 cells assessed as growth inhibition at 0.1 ug/ml after 48 hrs; type: functional; method in brief: as §2
Calf thymus DNA [6] = experiment: Binding affinity to calf thymus DNA assessed as decrease in DNA sedimentation coefficient at 5.2 x 10^-6 M relative to untreated control; type: nucleic-acid assay; settings: Bos taurus
Method in brief: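 Calf thymus DNA was mixed with compound at 5.2 × 10^-6 M and incubated 30 min at about 22°. Sedimentation was run in an analytical ultracentrifuge at 20°, with UV scanning at 260 nm. Each run included a drug-free DNA control. Sedimentation coefficients were not corrected for density or viscosity.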

L1210 [7] = experiment: Cytotoxicity against mouse L1210 cells assessed as growth inhibition at 100 ug/ml after 48 hrs; type: functional; method in brief: as §2
[8] = biological target: T1, Bacterial DNA-directed RNA polymerase (Bacteria); experiment: Stimulation of Escherichia coli DNA-primed RNA polymerase activity using [8-14C]ATP at 50 ug/ml by scintillation counting; type: protein-complex assay; method in brief: as §1
[9] = biological target: T1, Bacterial DNA-directed RNA polymerase (Bacteria); experiment: Stimulation of Escherichia coli DNA-primed RNA polymerase activity using [8-14C]ATP by scintillation counting; type: protein-complex assay; method in brief: as §1
L1210 [10] = experiment: Cytotoxicity against mouse L1210 cells assessed as growth inhibition at 0.1 ug/ml after 24 hrs; type: functional; method in brief: as §2
L1210 [11] = experiment: Cytotoxicity against mouse L1210 cells assessed as growth inhibition at 1 ug/ml after 24 hrs; type: functional; method in brief: as §2
L1210 [12] = experiment: Cytotoxicity against mouse L1210 cells assessed as growth inhibition at 0.01 ug/ml after 24 hrs; type: functional; method in brief: as §2
[13] = biological target: T1, Bacterial DNA-directed RNA polymerase (Bacteria); experiment: Stimulation of Escherichia coli DNA-primed RNA polymerase activity using [8-14C]ATP at 400 ug/ml by scintillation counting; type: protein-complex assay; method in brief: as §1
L1210 [14] = experiment: Cytotoxicity against mouse L1210 cells assessed as growth inhibition at 1 ug/ml after 48 hrs; type: functional; method in brief: as §2
L1210 [15] = experiment: Cytotoxicity against mouse L1210 cells assessed as growth inhibition at 10 ug/ml after 48 hrs; type: functional; method in brief: as §2
L1210 [16] = experiment: Cytotoxicity against mouse L1210 cells assessed as growth inhibition at 0.01 ug/ml after 48 hrs; type: functional; method in brief: as §2
[17] = biological target: T1, Bacterial DNA-directed RNA polymerase (Bacteria); experiment: Stimulation of Escherichia coli DNA-primed RNA polymerase activity using [8-14C]ATP at 25 ug/ml by scintillation counting; type: protein-complex assay; method in brief: as §1
[18] = biological target: T1, Bacterial DNA-directed RNA polymerase (Bacteria); experiment: Stimulation of Escherichia coli DNA-primed RNA polymerase activity using [8-14C]ATP at 200 ug/ml by scintillation counting; type: protein-complex assay; method in brief: as §1
[19] = biological target: T1, Bacterial DNA-directed RNA polymerase (Bacteria); experiment: Inhibition of Escherichia coli DNA-primed RNA polymerase activity using [8-14C]ATP at 400 ug/ml by scintillation counting; type: protein-complex assay; design: scale not given: the % may be the effect or the level left; method in brief: as §1
[20] = biological target: T1, Bacterial DNA-directed RNA polymerase (Bacteria); experiment: Inhibition of Escherichia coli DNA-primed RNA polymerase activity using [8-14C]ATP at 25 ug/ml by scintillation counting; type: protein-complex assay; design: scale not given: the % may be the effect or the level left; method in brief: as §1
[21] = biological target: T1, Bacterial DNA-directed RNA polymerase (Bacteria); experiment: Inhibition of Escherichia coli DNA-primed RNA polymerase activity using [8-14C]ATP at 200 ug/ml by scintillation counting; type: protein-complex assay; design: scale not given: the % may be the effect or the level left; method in brief: as §1
[22] = biological target: T1, Bacterial DNA-directed RNA polymerase (Bacteria); experiment: Inhibition of Escherichia coli DNA-primed RNA polymerase activity using [8-14C]ATP at 50 ug/ml by scintillation counting; type: protein-complex assay; design: scale not given: the % may be the effect or the level left; method in brief: as §1
[23] = biological target: T1, Bacterial DNA-directed RNA polymerase (Bacteria); experiment: Inhibition of Escherichia coli DNA-primed RNA polymerase activity using [8-14C]ATP at 100 ug/ml by scintillation counting; type: protein-complex assay; design: scale not given: the % may be the effect or the level left; method in brief: as §1
[24] = biological target: Bacterial DNA-directed RNA polymerase (Bacteria, UniProt P0A7Z4+P0A800+P0A8T7+P0A8V2); experiment: Inhibition of Escherichia coli DNA-primed RNA polymerase activity using [8-14C]ATP by scintillation counting; type: protein-complex assay; method in brief: as §1
Calf thymus DNA [25] = experiment: Binding affinity to calf thymus DNA by ESR spectrum; type: nucleic-acid assay; settings: Bos taurus

T1 sequence (P0A7Z4 whole entry partner): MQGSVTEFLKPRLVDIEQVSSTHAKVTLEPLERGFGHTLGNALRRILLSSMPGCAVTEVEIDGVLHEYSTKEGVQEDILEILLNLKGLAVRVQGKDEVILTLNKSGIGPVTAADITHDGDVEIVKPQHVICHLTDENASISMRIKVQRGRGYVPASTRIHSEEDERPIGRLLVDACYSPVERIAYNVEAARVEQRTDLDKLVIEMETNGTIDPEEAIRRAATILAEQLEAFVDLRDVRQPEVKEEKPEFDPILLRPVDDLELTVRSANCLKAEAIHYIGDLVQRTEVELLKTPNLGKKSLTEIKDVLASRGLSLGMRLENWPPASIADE
T1 sequence (P0A800 2-91 partner limits assumed): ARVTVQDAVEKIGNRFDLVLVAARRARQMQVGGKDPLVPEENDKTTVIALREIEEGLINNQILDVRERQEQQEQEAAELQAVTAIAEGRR
T1 sequence (P0A8T7 whole entry partner): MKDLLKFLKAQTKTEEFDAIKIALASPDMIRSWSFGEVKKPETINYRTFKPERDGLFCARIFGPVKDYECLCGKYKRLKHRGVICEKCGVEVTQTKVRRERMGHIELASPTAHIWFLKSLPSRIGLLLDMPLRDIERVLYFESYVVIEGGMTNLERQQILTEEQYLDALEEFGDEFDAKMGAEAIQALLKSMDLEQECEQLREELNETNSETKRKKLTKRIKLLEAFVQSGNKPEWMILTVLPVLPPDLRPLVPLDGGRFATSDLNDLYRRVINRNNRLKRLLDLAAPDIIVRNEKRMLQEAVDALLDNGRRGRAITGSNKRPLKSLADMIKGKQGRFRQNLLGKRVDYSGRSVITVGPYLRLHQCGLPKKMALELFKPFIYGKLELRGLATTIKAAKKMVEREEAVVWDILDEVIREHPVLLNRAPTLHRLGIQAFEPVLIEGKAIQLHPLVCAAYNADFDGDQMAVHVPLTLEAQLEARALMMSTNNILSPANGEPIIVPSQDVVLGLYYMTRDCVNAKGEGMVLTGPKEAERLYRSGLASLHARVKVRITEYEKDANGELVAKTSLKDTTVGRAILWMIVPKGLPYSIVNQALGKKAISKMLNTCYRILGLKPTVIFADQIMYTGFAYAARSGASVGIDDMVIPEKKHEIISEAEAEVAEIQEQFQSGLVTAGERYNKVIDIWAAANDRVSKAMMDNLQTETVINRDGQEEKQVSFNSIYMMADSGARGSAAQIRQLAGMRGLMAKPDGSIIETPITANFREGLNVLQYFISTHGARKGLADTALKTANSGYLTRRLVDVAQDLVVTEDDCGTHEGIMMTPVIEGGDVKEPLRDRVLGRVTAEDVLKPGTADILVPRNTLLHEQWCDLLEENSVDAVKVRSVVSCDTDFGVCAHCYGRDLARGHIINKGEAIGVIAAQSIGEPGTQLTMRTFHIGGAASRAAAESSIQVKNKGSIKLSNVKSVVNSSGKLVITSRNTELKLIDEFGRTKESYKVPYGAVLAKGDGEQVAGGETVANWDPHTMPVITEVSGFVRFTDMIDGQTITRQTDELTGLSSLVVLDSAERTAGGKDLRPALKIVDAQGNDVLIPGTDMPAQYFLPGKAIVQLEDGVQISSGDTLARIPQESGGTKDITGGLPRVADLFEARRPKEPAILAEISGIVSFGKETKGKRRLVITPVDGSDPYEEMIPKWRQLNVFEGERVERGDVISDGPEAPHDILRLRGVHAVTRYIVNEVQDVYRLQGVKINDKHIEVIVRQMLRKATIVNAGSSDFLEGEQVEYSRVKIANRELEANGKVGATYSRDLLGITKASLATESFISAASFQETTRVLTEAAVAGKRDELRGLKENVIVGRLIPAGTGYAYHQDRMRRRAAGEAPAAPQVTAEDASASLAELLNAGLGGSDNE
T1 sequence (P0A8V2 whole entry): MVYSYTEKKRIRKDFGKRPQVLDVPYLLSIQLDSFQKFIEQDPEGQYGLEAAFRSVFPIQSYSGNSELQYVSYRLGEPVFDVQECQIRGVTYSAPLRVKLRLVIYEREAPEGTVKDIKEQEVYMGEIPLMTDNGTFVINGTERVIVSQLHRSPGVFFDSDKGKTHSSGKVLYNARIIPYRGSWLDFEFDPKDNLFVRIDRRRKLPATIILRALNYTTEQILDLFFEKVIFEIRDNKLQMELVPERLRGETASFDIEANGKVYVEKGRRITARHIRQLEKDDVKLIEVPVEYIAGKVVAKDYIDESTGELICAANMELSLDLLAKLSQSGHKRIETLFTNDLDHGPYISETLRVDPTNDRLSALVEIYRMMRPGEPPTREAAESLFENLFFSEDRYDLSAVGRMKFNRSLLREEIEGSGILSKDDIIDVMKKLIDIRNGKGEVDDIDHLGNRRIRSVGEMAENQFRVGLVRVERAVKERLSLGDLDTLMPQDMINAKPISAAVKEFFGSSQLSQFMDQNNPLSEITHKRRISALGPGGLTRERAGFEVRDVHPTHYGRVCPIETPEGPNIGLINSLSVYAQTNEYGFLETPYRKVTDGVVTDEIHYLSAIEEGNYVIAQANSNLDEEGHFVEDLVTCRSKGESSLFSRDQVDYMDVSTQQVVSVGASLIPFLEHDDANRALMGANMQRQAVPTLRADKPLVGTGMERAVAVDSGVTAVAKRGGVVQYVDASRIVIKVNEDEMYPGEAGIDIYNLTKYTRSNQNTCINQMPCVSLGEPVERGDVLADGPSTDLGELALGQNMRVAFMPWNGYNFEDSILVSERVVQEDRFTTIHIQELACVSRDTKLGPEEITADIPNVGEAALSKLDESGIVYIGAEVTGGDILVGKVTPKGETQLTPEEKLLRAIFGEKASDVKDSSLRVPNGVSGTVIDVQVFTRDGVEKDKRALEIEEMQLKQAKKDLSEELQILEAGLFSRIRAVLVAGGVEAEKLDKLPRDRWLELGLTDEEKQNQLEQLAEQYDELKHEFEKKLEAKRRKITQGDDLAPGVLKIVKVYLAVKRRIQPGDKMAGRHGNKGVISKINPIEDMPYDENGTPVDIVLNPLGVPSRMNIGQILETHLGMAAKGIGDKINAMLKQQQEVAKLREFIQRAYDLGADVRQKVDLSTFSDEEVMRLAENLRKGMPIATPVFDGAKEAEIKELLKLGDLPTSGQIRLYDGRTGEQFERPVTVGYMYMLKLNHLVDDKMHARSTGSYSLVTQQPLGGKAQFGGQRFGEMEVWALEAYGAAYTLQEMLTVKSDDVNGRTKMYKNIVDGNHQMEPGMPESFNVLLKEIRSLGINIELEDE

Compound | Activity [2] [%] | growth inhibition (GI) (L1210 [3]) [%] | growth inhibition (GI) (L1210 [4]) [%] | growth inhibition (GI) (L1210 [5]) [%] | Ratio (Calf thymus DNA [6]) | growth inhibition (GI) (L1210 [7]) [%] | Activity [8] [%] | Activity [9] | growth inhibition (GI) (L1210 [10]) [%] | growth inhibition (GI) (L1210 [11]) [%] | growth inhibition (GI) (L1210 [12]) [%] | Activity [13] [%] | growth inhibition (GI) (L1210 [14]) [%] | growth inhibition (GI) (L1210 [15]) [%] | growth inhibition (GI) (L1210 [16]) [%] | Activity [19] [%] | Activity [20] [%] | Activity [21] [%] | Activity [22] [%] | Activity [23] [%] | also measured
Nc1ccc2cc3ccc(N)cc3nc2c1 | – | – | – | – | – | – | – | – | – | – | – | – | – | – | – | – | – | – | – | – | Ratio (Calf thymus DNA [1]): 1.13
COc1ccc2nc3cc(Cl)ccc3c(NC3CC(C)(C)N([O])C(C)(C)C3)c2n1 | 110 | 0 | 0 | 0 | 1.05 | 38 | 110 | Dose-dependent effect | 0 | 0 | 0 | 108 | 0 | 15 | 0 | – | – | – | – | – | Activity [17]: 108%; Activity [18]: 114%
CC1(C)CC(NCCCNc2c3ccccc3nc3ccccc23)CC(C)(C)N1[O] | – | 47 | 56 | 0 | – | 86 | – | – | 0 | 10 | 0 | – | 16 | 87 | 0 | 12 | 71 | 20 | 42 | 31 | –
CCN(CC)CCCC(C)Nc1c2ccc(Cl)cc2nc2ccc(OC)cc12 (stereo unspecified) [QUINACRINE] | – | – | – | – | – | – | – | – | – | – | – | – | – | – | – | – | – | – | – | – | IC50 [24]: 20 µM
CC1(C)CC(Nc2c3ccccc3nc3ccccc23)CC(C)(C)N1[O] | – | 53 | 49 | 7 | 1.04 | 87 | – | – | 1 | 27 | 0 | – | 56 | 84 | 2 | 9 | 96 | 21 | 77 | 36 | –
Nc1c2ccccc2nc2ccccc12 | – | – | – | – | – | – | – | – | – | – | – | – | – | – | – | 1.8 | 40 | 4 | 31 | 31 | –
CC1(C)CC(CNc2c3ccccc3nc3ccccc23)C(C)(C)N1[O] (stereo unspecified) | – | 48 | 46 | 2 | 1.08 | 82 | – | – | 3 | 12 | 0 | – | 29 | 79 | 3 | 10 | 87 | 22 | 70 | 45 | –
COc1ccc2nc3cc(Cl)ccc3c(NCC3CC(C)(C)N([O])C3(C)C)c2c1 (stereo unspecified) | 106 | 40 | 35 | 5 | 1.04 | 74 | 106 | Dose-dependent effect | 0 | 6 | 10 | 107 | 19 | 76 | 7 | – | – | – | – | – | Activity [17]: 112%; Activity [18]: 102%
COc1ccc2nc3cc(Cl)ccc3c(NC3CC(C)(C)N([O])C(C)(C)C3)c2c1 | 129 | 6 | 11 | 7 | 1.02 | 78 | 120 | Dose-dependent effect | 12 | 9 | 3 | 116 | 24 | 63 | 8 | – | – | – | – | – | Activity (Calf thymus DNA [25]): Active; Activity [17]: 108%; Activity [18]: 125%
COc1cc(NS(C)(=O)=O)ccc1Nc1c2ccccc2nc2ccccc12 [AMSACRINE] | – | – | – | – | – | – | – | – | – | – | – | – | – | – | – | – | – | – | – | – | inhibition of growth at 100 µg/mL (L1210 [3]; L1210, 24 h, read-out: GI): 57%; inhibition of growth at 10 µg/mL (L1210 [4]; L1210, 24 h, read-out: GI): 50%; inhibition of growth at 0.1 µg/mL (L1210 [5]; L1210, 48 h, read-out: GI): 75%; inhibition of growth at 100 µg/mL (L1210 [7]; L1210, 48 h, read-out: GI): 92%; inhibition of growth at 0.1 µg/mL (L1210 [10]; L1210, 24 h, read-out: GI): 29%; inhibition of growth at 1 µg/mL (L1210 [11]; L1210, 24 h, read-out: GI): 42%; inhibition of growth at 0.01 µg/mL (L1210 [12]; L1210, 24 h, read-out: GI): 6%; inhibition of growth at 1 µg/mL (L1210 [14]; L1210, 48 h, read-out: GI): 82%; inhibition of growth at 10 µg/mL (L1210 [15]; L1210, 48 h, read-out: GI): 87%; inhibition of growth at 0.01 µg/mL (L1210 [16]; L1210, 48 h, read-out: GI): 8%

Source: ChEMBL document CHEMBL3272030, “Synthesis and biological properties of some spin-labeled 9-aminoacridines” (J Med Chem, 1976)
